Experimental data from different studies.
Lines come from different studies, so protocols differ. pEC50: −log10 of the molar value.

| Compound | tested on | assay | test system | conditions | endpoint | value |
| --- | --- | --- | --- | --- | --- | --- |
| Cc1cc(C)c(C#N)c(OCC(=O)c2ccccc2)n1 | Leishmania infantum | parasite growth | mouse Macrophage | intracellular, amastigote | pEC50 | < 4.19 |
| C=CC(=O)NC1CCN(c2ncc3ncnc(Nc4ccc(Oc5ccc6c(c5)ncn6C)c(C)c4)c3n2)CC1 | HCC15 | cell growth or viability |  |  | pEC50 | 6.66 |
| Cc1cc(C)c(C#N)c(SCC(=O)c2ccccc2C)n1 | Leishmania infantum | parasite growth | mouse Macrophage | intracellular, amastigote | pEC50 | 5.13 |
| C=CC(=O)c1cccnc1Nc1cc(C(F)(F)F)ccc1OCc1ccccc1 | U-87 MG | cell growth or viability, SRB |  | 48 h | GI50 | 9.65 µM |
| Cc1[nH]c(C(=O)Nc2ccc(C(=O)NCC(=O)O)cc2N2CC[C@@H](N)C2)c(Cl)c1Cl.Cl | Klebsiella aerogenes | microbial growth, broth dilution | ATCC13408 |  | MIC | > 32 µg/mL |
| Cc1cc(C)nc(SCC(=O)c2cccs2)n1 | Leishmania infantum | parasite growth | mouse Macrophage | intracellular, amastigote | pEC50 | < 4.19 |
| O=C(O)c1ccccc1Nc1cccc(C(F)(F)F)c1 | U-87 MG | cell growth or viability, SRB |  | 48 h | GI50 | > 30 µM |
| COc1ccc(C(=O)CSc2nc(C)cc(C)c2C#N)cc1 | Leishmania infantum | parasite growth | mouse Macrophage | intracellular, amastigote | pEC50 | 4.60 |
| Cc1[nH]c(C(=O)Nc2ccc(C(=O)NCC(=O)O)cc2N2CC[C@H](NC(=O)OC(C)(C)C)C2)c(Cl)c1Cl | Klebsiella aerogenes | microbial growth, broth dilution | ATCC13408 |  | MIC | > 32 µg/mL |
| O=C(O)c1cccnc1Nc1cccc(C(F)(F)F)c1 | U-87 MG | cell growth or viability, SRB |  | 48 h | GI50 | > 30 µM |
| Cl.N[C@@H]1CCN(c2cc(C(=O)NCC(=O)O)ccc2NC(=O)c2cc(Br)c(Br)[nH]2)C1 | Klebsiella aerogenes | microbial growth, broth dilution | ATCC13408 |  | MIC | > 32 µg/mL |
| CC(=NNC(=O)COc1ccc2c(C)c(Cc3ccccc3)c(=O)oc2c1C)c1ccc(Br)cc1 | HCT-116 | cell growth or viability, MTT |  | 0.2 µg/mL | viability | 66% |
